Bioassay records from PubChem BioAssay.
A selection: hits, their analogues and other compounds. The true share with any hit is near 2.9%.
S100A4 inh HTS = inhibitors of human S100A4 binding to myosin IIA peptide. P26447. S100A4/TAMRA-MyoIIA peptide fluorescence polarization. inhibition, % at 10.7 µM. 360,000 tested, 0.14% active. AID 652163;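 active = mean inhibition of at least 70% across replicates, with every replicate also reaching that level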
Target sequence (P26447 whole entry, looked up): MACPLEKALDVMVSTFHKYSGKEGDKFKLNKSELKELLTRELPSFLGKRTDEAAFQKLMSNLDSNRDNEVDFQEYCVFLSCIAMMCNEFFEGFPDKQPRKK
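Test system: S100A4 monomer protein. Medium: HEPES buffer with Ca2+, pH 7.2. Reagent: fluorescent myosin IIA peptide, 5 nM. Compound dosing: single-point compound testing. Timing: 5 min between mix addition and reading. Benchmarks: DMSO neutral and TFP positive wells.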
SIRT5 block = blocks human SIRT5 desuccinylation of peptide; Q9NXA8; Purified SirT5, succinyl-peptide AMC, trypsin-coupled fluorescence; inhibition, % at 15 µM; 330,000 tested, 1.1% active; in the data active = inhibition above about 15%
Target sequence (Q9NXA8 whole entry, looked up): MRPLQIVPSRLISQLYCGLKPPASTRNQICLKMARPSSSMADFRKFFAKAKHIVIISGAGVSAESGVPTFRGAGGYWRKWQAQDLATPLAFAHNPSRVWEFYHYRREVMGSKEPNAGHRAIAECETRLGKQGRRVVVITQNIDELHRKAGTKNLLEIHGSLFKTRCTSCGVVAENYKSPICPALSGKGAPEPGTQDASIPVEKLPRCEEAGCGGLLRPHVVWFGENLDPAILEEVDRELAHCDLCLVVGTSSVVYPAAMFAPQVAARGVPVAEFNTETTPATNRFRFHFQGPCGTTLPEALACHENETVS
DENV2 CPE rescue = DENV2-induced cell death inhibition | 350,000 tested, 1.7% active | CPE inhibition, % at 9.99 µM | AID 651640 | DENV2-infected cells, cytopathic effect rescue, plate reader; in the data active = CPE inhibition above about 20%, passing the limit was not always enough; tested in BHK-21 cells
PGC1a acetyl inh = PGC1a acetylation modulation, inhibitor mode. U2OS PGC1a acetylation, AlphaScreen anti-acetyl-lysine; with virally co-expressed GCN5 acetyltransferase. inhibition, % at 15.6 µM. 350,000 tested, 0.17% active. AID 651687;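 active = every replicate shows inhibition of at least 40%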
Statin myotox sup = protects C2C12 myotubes from simvastatin toxicity | ATP luminescence, 48 h; scaled: DMSO 0, geranylgeraniol control 100 | 330,000 tested, 0.78% active | AID 602340 | rescue of ATP level, % at 7.49 µM;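 active = mean ATP rescue above about 67%, or every replicate alone reaching that limit, limit read from the data, passing the limit was not always enough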;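 also: myotubes were challenged with 10 µM simvastatin during compound exposure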
Each line names hits and unclear results; the compound was inactive in the other large screens.

COc1ccc(Nc2cc(C)c3cc([N+](=O)[O-])ccc3n2)cc1	DENV2 CPE rescue 28.4
COC(=O)[C@H](Cc1ccccc1)NC(=O)Cn1cnc2c(OCc3ccccc3)ncnc21	none (no result: PGC1a acetyl inh)
Cc1ccc(CCNC(=O)c2cc(-c3ccncc3)nc3ccc(S(=O)(=O)N4CCOCC4)cc23)cc1	S100A4 inh HTS 148
CO[C@H]1CN(C)C(=O)c2ccc(NC(=O)c3ccc(F)cc3)cc2OC[C@@H](C)N(C(C)=O)C[C@@H]1C	none
COCC(=O)N1CCCCN2[C@H](CO)[C@@H](c3ccc(-c4ccccc4)cc3)[C@H]2C1	DENV2 CPE rescue 40.3 (no result: Statin myotox sup)
Cc1noc(C)c1NC(=O)N(C)C[C@H]1Oc2c(cccc2N(C)C)C(=O)N([C@@H](C)CO)C[C@@H]1C	DENV2 CPE rescue 24.5
Cc1noc(C)c1NC(=O)Nc1ccc2c(c1)C(=O)N([C@H](C)CO)C[C@@H](C)[C@H](CN(C)S(=O)(=O)c1ccc(Cl)cc1)O2	none
O=C(CSc1nnc(-c2ccncc2)o1)Nc1cc(F)ccc1F	DENV2 CPE rescue 44
C[C@H](CO)N1C[C@H](C)[C@@H](CN(C)C(=O)Nc2ccc3c(c2)OCO3)Oc2ccc(NC(=O)C3CC3)cc2CC1=O	DENV2 CPE rescue 54.3
CC1=C/C(=C(\c2cc(C)c(O)c(Br)c2)c2ccccc2S(=O)(=O)O)C=C(Br)C1=O	SIRT5 block 16
CCNC(=O)[C@H]1[C@H](CO)[C@H]2Cn3c(ccc(-c4ccccc4F)c3=O)[C@@H]1N2CC	none (no result: PGC1a acetyl inh)
O=C(N/N=C\c1ccc([N+](=O)[O-])o1)c1cncc(Br)c1	SIRT5 block 21.3 (no result: Statin myotox sup)
C[C@H](CO)N1C[C@H](C)[C@@H](CN(C)S(=O)(=O)c2cn(C)cn2)OCCCC[C@H](C)Oc2ccc(NC(=O)c3ccccc3)cc2C1=O	none (no result: Statin myotox sup)
C[C@@H]1CN([C@@H](C)CO)C(=O)c2cc(NS(C)(=O)=O)ccc2O[C@@H](C)CCCCO[C@@H]1CN(C)C	SIRT5 block 25.5, DENV2 CPE rescue inconclusive
CN(C)Cc1cn(CC[C@@H]2CC[C@H](NC(=O)Nc3ccccc3F)[C@@H](CO)O2)nn1	none
C[C@@H]1CN([C@@H](C)CO)C(=O)c2cc(NC(=O)Nc3ccc(F)cc3)ccc2O[C@@H]1CN(C)C(=O)Nc1ccc(C(F)(F)F)cc1	none (no result: S100A4 inh HTS, SIRT5 block, DENV2 CPE rescue, Statin myotox sup)
CO[C@@H]1CN(C)C(=O)c2ccc(NC(=O)c3ccc4c(c3)OCO4)cc2OC[C@@H](C)N(Cc2ccc3c(c2)OCO3)C[C@H]1C	S100A4 inh HTS 79.6
COc1cccc(NC(=O)CN(C)C(=O)c2cccc(S(=O)(=O)N3c4ccccc4CC3C)c2)c1 (centres undefined)	DENV2 CPE rescue 58
O=C1c2ccccc2C(=O)N1CN(C(=O)c1ccccc1[N+](=O)[O-])c1ccc(F)cc1	none (no result: Statin myotox sup)
Cc1ccc2nc(NC(=O)CN3CCOCC3)sc2c1	none (no result: S100A4 inh HTS, SIRT5 block, DENV2 CPE rescue)
Cc1cc(=O)oc2c(C)c(OC(C)C(=O)NCCCN3CCCC3=O)ccc12 (centres undefined)	SIRT5 block 25.6
CNC[C@H]1OCCCC[C@@H](C)Oc2ccc(NS(C)(=O)=O)cc2C(=O)N([C@H](C)CO)C[C@@H]1C	none (no result: S100A4 inh HTS, SIRT5 block, DENV2 CPE rescue)
Cc1noc(C)c1S(=O)(=O)N(C)C[C@@H]1OCCCC[C@H](C)Oc2ccc(NC(=O)C3CCCCC3)cc2C(=O)N([C@H](C)CO)C[C@H]1C	S100A4 inh HTS 111.0
CCC(=O)Nc1ccc2c(c1)C(=O)N(C)C[C@@H](OC)[C@@H](C)CN(CC1CCCCC1)[C@H](C)CO2	none
CC1OC2(C)OC(=N)C1(C#N)C(C#N)(C#N)C2c1ccccc1 (centres undefined)	DENV2 CPE rescue inconclusive (no result: PGC1a acetyl inh, Statin myotox sup)
COc1ccc(S(=O)(=O)Nc2ccc3c(c2)C(=O)N([C@H](C)CO)C[C@H](C)[C@@H](CN(C)C(=O)Nc2c(C)noc2C)O3)cc1	Statin myotox sup 126
CCOC(=O)c1ccc(NC(=O)c2nc[nH]c2C(=O)NC[C@H](C)O)cc1	DENV2 CPE rescue 80 (no result: PGC1a acetyl inh)
C[C@@H]1CN([C@H](C)CO)C(=O)c2cc(NC(=O)Nc3ccc(C(F)(F)F)cc3)ccc2O[C@H]1CN(C)C(=O)NC1CCCCC1	DENV2 CPE rescue 126
COc1ccccc1NC(=O)N[C@@H]1CC[C@H](CC(=O)N2CCC(Cc3ccccc3)CC2)O[C@@H]1CO	none
CC(C)CC#Cc1cnc2c(c1)C(=O)N([C@@H](C)CO)C[C@@H](C)[C@H](CN(C)C(=O)Cc1cccnc1)O2	none
CO[C@H]1CN(C)C(=O)c2ccc(NC(C)=O)cc2OC[C@@H](C)N(Cc2nccs2)C[C@H]1C	none
COc1ccc(NC(=S)NC(=O)/C=C/c2ccccc2)cc1	DENV2 CPE rescue 37.8 (no result: PGC1a acetyl inh)
C[C@H](CO)N1C[C@H](C)[C@H](CN(C)CC2CCCCC2)OCCCC[C@H](C)Oc2ccc(NC(=O)Nc3ccc(F)cc3)cc2C1=O	DENV2 CPE rescue 24.5 (no result: Statin myotox sup)
CC(Oc1ccccc1)C(=O)Nc1nnc(S(=O)(=O)N2CCCCC2)s1 (centres undefined)	none
Nn1c(C2CCCCC2)nc2ccccc2c1=O	none
COc1ccc(NC(=O)Nc2ccc3c(c2)C(=O)N([C@H](C)CO)C[C@H](C)[C@@H](CN(C)S(=O)(=O)c2ccccc2)OCCCC[C@H](C)O3)cc1	SIRT5 block 16 (no result: Statin myotox sup)
COc1ccc(N(Cc2cc3ccccc3[nH]c2=O)S(=O)(=O)c2ccccc2)cc1	Statin myotox sup 182
c1cc2cc(-c3c(-c4ccc5c(c4)OCO5)noc3-c3ccsc3)ccc2[nH]1	DENV2 CPE rescue 120, Statin myotox sup 126
N#C[C@@H]1[C@@H](c2ccccc2-c2cccc(F)c2)[C@H](CO)N1C(=O)NC1CCCC1	none (no result: Statin myotox sup)
O=[N+]([O-])c1cccc(/C=C/c2ccccn2)c1	SIRT5 block 23.8, DENV2 CPE rescue inconclusive
O=C(C[C@H]1C=C[C@@H](NS(=O)(=O)c2ccc(F)cc2)[C@H](CO)O1)NC1CCC1	none
O=C(COC(=O)c1ccccc1NC(=O)c1ccco1)Nc1ncc(Cl)cc1Cl	Statin myotox sup 94 (no result: S100A4 inh HTS, SIRT5 block, DENV2 CPE rescue)
COc1ccc(C(=O)N2CCN(C(=O)c3ccco3)CC2)cc1	none (no result: S100A4 inh HTS, SIRT5 block, DENV2 CPE rescue)
CSc1ccccc1OCc1cc(C(=O)N2CCN(c3ccccc3)CC2C)no1 (centres undefined)	none (no result: PGC1a acetyl inh)
O=C(N/N=C/c1ccc[nH]1)c1ccc(COc2cccc3cccnc23)cc1	none
CCCNC(=O)N1C[C@@H]2[C@H](c3ccccc31)[C@H](CO)N2C(=O)c1ccncc1	DENV2 CPE rescue 24.6
CCOc1cc(N2CCOCC2)c(OCC)cc1NC(=O)CN1CCN(Cc2ccc3c(c2)OCO3)CC1	DENV2 CPE rescue 28.5 (no result: Statin myotox sup)
CO[C@H](CN(C)CC1CCOCC1)[C@H](C)CN(C(=O)Nc1ccc(F)cc1)[C@H](C)CO	none
C[C@H](CO)N1C[C@H](C)[C@H](CN(C)C(=O)CN(C)C)Oc2cc(C#Cc3cccnc3)ccc2S1(=O)=O	none
